Legend:
[1] = biological target: PSMA receptor on PC3pip cells (Homo sapiens, UniProt Q04609); test: Competitive binding assay
Outline: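 PC3pip cells (PSMA-transduced PC3; RPMI-1640 with 2 mmol/L L-glutamine and 10% FBS, 37°C, 5% CO2), 5 × 10^5 per tube, incubated 1 h at 37°C with varying test compound concentrations plus 12 nmol/L [3H]-methyl-cysteine urea PSMA radioligand. Cells pelleted at 3,000 × g for 5 min at 4°C and washed 3× with cold PBS. Bound radioactivity by scintillation counting; IC50 from curve fitting.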

PC3pip tumors = test: In vivo NIR imaging; set-up: species or system mice; conditions: coinjection; up to 1,000-fold excess of Cys-CO-Glu or PSMA-1; 100-fold excess of ZJ-MCC-Ahx-YYYG

Chain of PSMA receptor on PC3pip cells (Q04609 whole entry): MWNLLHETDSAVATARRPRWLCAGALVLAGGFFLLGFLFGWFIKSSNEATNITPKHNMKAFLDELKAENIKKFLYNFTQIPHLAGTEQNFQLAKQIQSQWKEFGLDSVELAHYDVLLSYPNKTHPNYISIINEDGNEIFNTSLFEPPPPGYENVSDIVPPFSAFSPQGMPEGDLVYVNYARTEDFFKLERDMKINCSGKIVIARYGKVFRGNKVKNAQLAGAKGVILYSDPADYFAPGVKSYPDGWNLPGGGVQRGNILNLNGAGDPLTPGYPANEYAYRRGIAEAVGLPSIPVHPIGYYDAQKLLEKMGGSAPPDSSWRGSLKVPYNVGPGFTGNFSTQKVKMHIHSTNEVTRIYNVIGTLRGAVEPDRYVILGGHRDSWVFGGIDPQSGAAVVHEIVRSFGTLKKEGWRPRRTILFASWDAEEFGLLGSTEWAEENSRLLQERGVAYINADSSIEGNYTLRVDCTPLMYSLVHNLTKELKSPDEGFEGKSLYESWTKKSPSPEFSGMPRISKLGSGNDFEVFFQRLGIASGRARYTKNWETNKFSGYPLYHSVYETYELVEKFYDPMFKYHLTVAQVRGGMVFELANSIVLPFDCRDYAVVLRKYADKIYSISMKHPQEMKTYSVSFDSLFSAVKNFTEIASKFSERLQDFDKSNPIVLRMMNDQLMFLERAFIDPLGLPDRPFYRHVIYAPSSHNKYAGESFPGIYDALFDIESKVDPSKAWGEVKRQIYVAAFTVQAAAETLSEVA

IC50 [1] | Compound | binding affinity better than the parent ligand Cys-CO-Glu ([1]; ratio of IC50 values) | effectiveness as in vivo competitor of the PSMA-1–NIR probes (PC3pip tumors)
 | Glu-CO-Glu'-Amc-Ahx-Glu-Glu-Glu-Lys-NH2 [PSMA-1] | 4.3 fold | unable to achieve effective competition
9.93 ± 0.07 nM | NCCCC[C@H](NC(=O)N[C@@H](CCC(=O)O)C(=O)O)C(=O)O [Cys-CO-Glu, (S)-2-(3-((S)-5-amino-1-carboxypentyl)ureido)pentanedioic acid] |  | unable to achieve effective competition
